# Test results taken from ChEMBL document CHEMBL1122441, “Structure-activity relationships of synthetic antibiotic analogues of anisomycin” (1983).
# Assays:
# [1] = test system: Entamoeba histolytica; experiment: Antiprotozoal activity measured as the conc for 95-[…]% inhibition of Entamoeba histolytica; assay type: functional, organism-based
# [2] = test system: Trichomonas vaginalis; experiment: Antiprotozoal activity measured as the conc for 100% inhibition of Trichomonas vaginalis; assay type: functional, organism-based
# Summary of the method: (§1)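 Protozoa grown 48 h (T. vaginalis in TYM 721, T. foetus in TYM 359, E. histolytica J 190 in modified Boeck Drbohlav medium, 37 °C) and pooled; 0.6 × 10^6 organisms into 10-mL tubes with drug 32 to 0.06 µg/mL, 48 h; inhibition scored microscopically against untreated controls as 100, >95, 95-25 or <25%.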
# [3] = test system: Trichomonas vaginalis; experiment: Antiprotozoal activity measured as the conc for 95-[…]% inhibition of Trichomonas vaginalis; assay type: functional, organism-based
# [4] = test system: Trichomonas vaginalis; experiment: Antiprotozoal activity measured as the conc for >95% inhibition of Trichomonas vaginalis; assay type: functional, organism-based; summary of the method: as §1
# [5] = test system: Tritrichomonas suis; experiment: Antiprotozoal activity measured as the conc for 100% inhibition of Trichomonas foetus; assay type: functional, organism-based; summary of the method: as §1
# [6] = test system: Trichomonas vaginalis; experiment: Antiprotozoal activity measured as the conc for <[…]% inhibition of Trichomonas vaginalis; assay type: functional, organism-based
# [7] = test system: Entamoeba histolytica; experiment: Antiprotozoal activity measured as the conc for <[…]% inhibition of Entamoeba histolytica; assay type: functional, organism-based
# [8] = test system: Tritrichomonas suis; experiment: Antiprotozoal activity measured as the conc for <[…]% inhibition of Trichomonas foetus; assay type: functional, organism-based
# [9] = test system: Entamoeba histolytica; experiment: Antiprotozoal activity measured as the conc for >95% inhibition of Entamoeba histolytica; assay type: functional, organism-based
# Summary of the method: (§2)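 E. histolytica (J 190) grown 48 h at 37 °C in modified Boeck Drbohlav medium, pooled; 0.6 × 10^6 organisms inoculated into 10 mL medium with drug at 32 to 0.06 µg/mL, incubated 48 h.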
# [10] = test system: Tritrichomonas suis; experiment: Antiprotozoal activity measured as the conc for >95% inhibition of Trichomonas foetus; assay type: functional, organism-based; summary of the method: as §1
# [11] = test system: Entamoeba histolytica; experiment: Antiprotozoal activity measured as the conc for 100% inhibition of Entamoeba histolytica; assay type: functional, organism-based; summary of the method: as §2
# [12] = test system: Epidermophyton floccosum; experiment: Antifungal activity against Epidermophyton floccosum, activity expressed as inhibitory zone (mm, diameter); assay type: functional
# Summary of the method: (§3)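 Dermatophytes grown in Sabouraud's dextrose broth, 4-5 day cultures seeded 1:100 into agar; disks with 0.05 mg drug (1 mg/mL stock, Me2SO-EtOH 1:9); grown and tested at 28 °C, zone diameter (mm) read after 48 h.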
# [13] = test system: Candida albicans; experiment: Antifungal activity against Candida albicans, activity expressed as minimum inhibitory concentration (ug/mL); assay type: functional
# Summary of the method: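 Tube dilution in Sabouraud's dextrose broth (ca. 3 mL/tube) at 37 °C; inoculum from 24-h yeast culture, 1:1000 in saline. Drug dissolved in Me2SO-EtOH (1:9), stock 3.2 mg/mL; twofold serial dilutions 32 to 0.06 µg/mL. Read after 48 h; MIC = lowest concentration with no visible growth.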
# [14] = test system: Trichophyton benhamiae; experiment: Antifungal activity against Trichophyton mentagrophytes, activity expressed as minimum inhibitory concentration (ug/mL).; assay type: functional, Arthroderma benhamiae
# [15] = test system: Epidermophyton floccosum; experiment: Antifungal activity against Epidermophyton floccosum, activity expressed as minimum inhibitory concentration (ug/mL); assay type: functional
# [16] = test system: Saccharomyces cerevisiae; experiment: Antifungal activity against Saccharomyces cerevisiae, activity expressed as minimum inhibitory concentration (ug/mL).; assay type: functional
# [17] = test system: Candida albicans; experiment: Antifungal activity against Candida albicans, activity expressed as […] inhibitory zone (mm, diameter); assay type: functional
# Summary of the method: (§4)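 Yeast grown in Sabouraud's dextrose broth, 24-h culture seeded 1:100 into agar; paper disks carrying 0.05 mg drug (from 1 mg/mL stock in Me2SO-EtOH 1:9); 37 °C, read after 48 h as zone diameter (mm).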
# [18] = test system: Saccharomyces cerevisiae; experiment: Antifungal activity against Saccharomyces cerevisiae, activity expressed as inhibitory zone (mm, diameter); assay type: functional; summary of the method: as §4
# [19] = test system: Streptococcus pyogenes; experiment: Antibacterial activity against Streptococcus pyogenes C, activity expressed as inhibitory zone (mm, diameter); assay type: functional
# Summary of the method: (§5)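 Agar diffusion: disks loaded with 0.05 mg drug (stock 1 mg/mL in Me2SO-EtOH 1:9) on brain-heart infusion agar seeded 1:100 with 48-h anaerobe culture grown in thioglycolate broth; incubated anaerobically at 37 °C for 24 h; zone diameter measured in mm.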
# [20] = test system: Clostridium novyi; experiment: Antibacterial activity against Clostridium novyi, activity expressed as inhibitory zone (mm, diameter); assay type: functional; summary of the method: as §5
# [21] = test system: Trichophyton benhamiae; experiment: Antifungal activity against Trichophyton mentagrophytes, activity expressed as inhibitory zone (mm, diameter); assay type: functional, Arthroderma benhamiae; summary of the method: as §3
# [22] = test system: Tritrichomonas suis; experiment: Antiprotozoal activity measured as the conc for 95-[…]% inhibition of Trichomonas foetus; assay type: functional, organism-based
# [23] = test system: Actinomyces israelii; experiment: Antibacterial activity against Actinomyces israelii, activity expressed as inhibitory zone (mm, diameter); assay type: functional; summary of the method: as §5
# [24] = test system: Cutibacterium acnes; experiment: Antibacterial activity against Propionibacterium acnes, activity expressed as inhibitory zone (mm, diameter); assay type: functional; summary of the method: as §5
# [25] = test system: Bacteroides fragilis; experiment: Antibacterial activity against Bacteroides fragilis, activity expressed as […] inhibitory zone (mm, diameter); assay type: functional
# Summary of the method: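 Agar diffusion vs B. fragilis grown in thioglycolate broth: 0.05 mg drug per paper disk (stock 1 mg/mL, Me2SO-EtOH 1:9), brain-heart infusion agar seeded with 48-h culture at 1:100, anaerobic 37 °C, 24 h; zone diameter in mm.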
# [26] = test system: Trichophyton benhamiae; experiment: Antifungal activity against Trichophyton mentagrophytes, activity expressed as minimum inhibitory concentration ([…]).; assay type: functional, Arthroderma benhamiae
# [27] = test system: Cutibacterium acnes; experiment: Antibacterial activity against Propionibacterium acnes, activity expressed as inhibitory zone (mm, diameter); QA is questionable activity; assay type: functional, organism-based; summary of the method: as §5
# [28] = test system: Candida albicans; experiment: Antifungal activity against Candida albicans, activity expressed as minimum inhibitory concentration ([…]); assay type: functional
# [29] = test system: Tritrichomonas suis; experiment: Antiprotozoal activity measured as the conc for < […]% inhibition of Trichomonas foetus; assay type: functional, organism-based
# [30] = test system: Saccharomyces cerevisiae; experiment: Antifungal activity against Saccharomyces cerevisiae, activity expressed as minimum inhibitory concentration ([…]).; assay type: functional
# [31] = test system: Trichomonas vaginalis; experiment: Antiprotozoal activity measured as the conc for<[…]% inhibition of Trichomonas vaginalis; assay type: functional, organism-based
# [32] = test system: Epidermophyton floccosum; experiment: Antifungal activity against Epidermophyton floccosum, activity expressed as minimum inhibitory concentration ([…]); assay type: functional
# [33] = test system: Entamoeba histolytica; experiment: Antiprotozoal activity measured as the conc for 100% inhibition of Entamoeba histolytica,; assay type: functional, organism-based; summary of the method: as §1
# [34] = test system: Entamoeba histolytica; experiment: Antiprotozoal activity measured as the conc for <[…]% inhibition of Entamoeba histolytica,; assay type: functional, organism-based
# [35] = test system: Entamoeba histolytica; experiment: Antiprotozoal activity measured as the conc for >95% inhibition of Entamoeba histolytica,; assay type: functional, organism-based; summary of the method: as §1
# [36] = test system: Candida albicans; experiment: Antifungal activity against Candida albicans, activity expressed as […] inhibitory zone (mm, diameter); QA is questionable activity; assay type: functional, organism-based
# Summary of the method: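 Agar diffusion on Sabouraud's dextrose agar seeded with 24-h yeast culture at 1:100 in agar; paper disks loaded with 0.05 mg drug (stock 1 mg/mL in Me2SO-EtOH 1:9). Incubated at 37 °C for 48 h; inhibition zone diameter measured in mm.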
# [37] = test system: Saccharomyces cerevisiae; experiment: Antifungal activity against Saccharomyces cerevisiae, activity expressed as inhibitory zone (mm, diameter); QA is questionable activity; assay type: functional, organism-based; summary of the method: as §4
# [38] = Candida albicans, read-out: MIC
# [39] = Trichophyton benhamiae, read-out: MIC
# [40] = Epidermophyton floccosum, read-out: MIC
# [41] = Saccharomyces cerevisiae, read-out: MIC
Compound,Concentration [2],Concentration [3],Concentration [4],Concentration [6],Concentration [8],Concentration [9],Concentration [11],Inhibitory zone [12],"MIC [13, 38]","MIC [14, 39]","MIC [15, 40]","MIC [16, 41]",Inhibitory zone [17],Inhibitory zone [18],Inhibitory zone [19],Inhibitory zone [20],Inhibitory zone [21],Inhibitory zone [23],Inhibitory zone [24],Inhibitory zone [25],other results
COc1ccc(C[C@H]2NC[C@H](O)[C@H]2OC(C)=O)cc1 (racemic),2 µg/mL,0.5 µg/mL,1 µg/mL,0.25 µg/mL,1 µg/mL,2 µg/mL,4 µg/mL,,,,,,,,,,,,,,Concentration [1]: 0.5 µg/mL; Concentration [5]: 8 µg/mL; Concentration [7]: 0.25 µg/mL; Concentration [10]: 2 µg/mL
CC(=O)O[C@@H]1[C@@H](O)CN[C@@H]1Cc1ccc(C)cc1,8 µg/mL,2 µg/mL,4 µg/mL,,0.5 µg/mL,2 µg/mL,4 µg/mL,8 mm,8 µg/mL,4 µg/mL,16 µg/mL,1 µg/mL,0 mm,0 mm,0 mm,0 mm,10 mm,0 mm,0 mm,0 mm,Concentration [1]: 1 µg/mL; Concentration [5]: 16 µg/mL; Concentration [22]: 1 µg/mL; Concentration [10]: 4 µg/mL
COc1ccccc1C[C@H]1NC[C@H](O)[C@H]1OC(C)=O,,,,32 µg/mL,,,,0 mm,,,,,0 mm,0 mm,0 mm,13 mm,0 mm,0 mm,,0 mm,MIC [26]: > 32 µg/mL; Inhibitory zone [27]: Questionable activity; MIC [28]: > 32 µg/mL; Concentration [29]: 32 µg/mL; MIC [30]: > 32 µg/mL; Concentration [31]: 32 µg/mL; MIC [32]: > 32 µg/mL
Clc1ccccc1C(c1ccccc1)(c1ccccc1)n1ccnc1 [CLOTRIMAZOLE],32 µg/mL,8 µg/mL,,4 µg/mL,,,,,,,,,,,,,,,,,Concentration [1]: 8 µg/mL; MIC [13]: 4 µg/mL; MIC [14]: 0.06 µg/mL; MIC [15]: 0.06 µg/mL; MIC [16]: 0.06 µg/mL; Concentration [33]: 32 µg/mL; Concentration [34]: 4 µg/mL; Concentration [35]: 16 µg/mL
COc1ccc(C[C@H]2NC[C@H](O)[C@H]2OC(C)=O)cc1 (racemic) [ANISOMYCIN],,,,,,,,8 mm,8 µg/mL,4 µg/mL,32 µg/mL,0.5 µg/mL,0 mm,10 mm,0 mm,0 mm,10 mm,0 mm,0 mm,0 mm,
COc1cccc(C[C@H]2NC[C@H](O)[C@H]2OC(C)=O)c1,32 µg/mL,8 µg/mL,16 µg/mL,4 µg/mL,8 µg/mL,16 µg/mL,32 µg/mL,8 mm,> 32 µg/mL,> 32 µg/mL,> 32 µg/mL,8 µg/mL,0 mm,0 mm,0 mm,15 mm,10 mm,10 mm,12 mm,10 mm,Concentration [7]: 8 µg/mL; Concentration [10]: 16 µg/mL
COc1ccc(C[C@H]2NC[C@H](O)[C@H]2OC(C)=O)cc1 [ANISOMYCIN],,,,,,,,,,,,,,13 mm,,,,,,10 mm,MIC [13]: 4 µg/mL; MIC [14]: 2 µg/mL; MIC [15]: 16 µg/mL; MIC [16]: 0.25 µg/mL
COc1ccc(C(c2ccccc2)[C@H]2NC[C@H](O)[C@H]2OC(C)=O)cc1 (some centres undefined),,32 µg/mL,,16 µg/mL,16 µg/mL,,,10 mm,> 32 µg/mL,> 32 µg/mL,> 32 µg/mL,> 32 µg/mL,0 mm,0 mm,13 mm,20 mm,0 mm,10 mm,18 mm,0 mm,Concentration [7]: 32 µg/mL; Concentration [22]: 32 µg/mL
COc1ccc(C[C@H]2NC[C@H](O)[C@H]2OC(C)=O)cc1,2 µg/mL,0.25 µg/mL,0.5 µg/mL,,0.25 µg/mL,1 µg/mL,2 µg/mL,,,,,,,,,,,,,,Concentration [5]: 4 µg/mL; Concentration [22]: 0.5 µg/mL; Concentration [10]: 1 µg/mL; Inhibitory zone [36]: Questionable activity
CC(=O)O[C@@H]1[C@@H](O)CN[C@@H]1Cc1ccccc1,8 µg/mL,2 µg/mL,4 µg/mL,,2 µg/mL,2 µg/mL,16 µg/mL,8 mm,32 µg/mL,16 µg/mL,32 µg/mL,2 µg/mL,0 mm,,0 mm,0 mm,10 mm,0 mm,0 mm,0 mm,Concentration [5]: 32 µg/mL; Concentration [22]: 4 µg/mL; QA [37]: questionable activity; Concentration [10]: 16 µg/mL
COc1ccc(C(C)[C@H]2NC[C@H](O)[C@H]2OC(C)=O)cc1 (some centres undefined),,,,32 µg/mL,32 µg/mL,,,0 mm,,,,,0 mm,0 mm,0 mm,8 mm,0 mm,0 mm,0 mm,24 mm,MIC [26]: > 32 µg/mL; MIC [28]: > 32 µg/mL; MIC [30]: > 32 µg/mL; Concentration [7]: 32 µg/mL; MIC [32]: > 32 µg/mL
Cc1ncc([N+](=O)[O-])n1CCO [METRONIDAZOLE],0.5 µg/mL,0.12 µg/mL,0.25 µg/mL,0.06 µg/mL,0.12 µg/mL,0.12 µg/mL,0.25 µg/mL,8 mm,> 32 µg/mL,> 32 µg/mL,> 32 µg/mL,> 32 µg/mL,0 mm,,0 mm,25 mm,0 mm,0 mm,0 mm,20 mm,Concentration [5]: 0.5 µg/mL; Concentration [22]: 0.25 µg/mL
